Experimental data gathered from unrelated publications.
Each line is one published result; the experiments were not run side by side. pEC50: −log10 of the molar value.
Cell line: HeLa
Observed: cell growth or viability

| SMILES | technique | concentration | time | measurement | result |
| --- | --- | --- | --- | --- | --- |
| c1cc(N2CCCC2)ccc1-c1cc2ncc(OCC3CCNCC3)nc2cc1-c1ccc(N2CCCC2)cc1 | XTT | – | 7 days | pEC50 | < 4.52 |
| CCN(CC)CCCC(C)Nc1ccnc2cc(Cl)ccc12 (stereo not drawn) | MTT | – | 48 h | CC50 | > 100 µg/mL |
| CCn1c(=O)c(-c2cc[nH]n2)cc2c(C)nc(N)nc21 | MTT | – | – | CC50 | 13.6 µM |
| CC(C)n1ncc2c(C(=O)NCC3(C)CNC3)cc(C3CC3)nc21 | neutral red | 0.33 µM | – | viability | 101% |
| NC(=O)c1ncn([C@@H]2O[C@H](CO)[C@@H](O)[C@H]2O)n1 | MTT | – | – | CC50 | 115 µM |
| c1cc(-c2cc3ncc(OCC4CCNCC4)nc3cc2-c2cccc(N3CCCCC3)c2)cc(N2CCCCC2)c1 | XTT | – | 7 days | pEC50 | 4.62 |
| Nc1nc2c(ncn2COCCO)c(=O)[nH]1 | MTT | – | 48 h | CC50 | 355 µM |
| CC[C@H](CC[C@@H](C)[C@H]1CC[C@H]2[C@@H]3CC=C4C[C@@H](O)CC[C@]4(C)[C@H]3CC[C@]12C)C(C)C | MTT | – | 48 h | CC50 | > 100 µg/mL |
| Fc1ccc(Oc2ccc(Nc3ccc4ncc(OCC5CCNCC5)nc4c3)cc2)cc1 | XTT | – | 7 days | pEC50 | < 4.52 |
